ChEMBL document CHEMBL4014276, “Diphenylurea derivatives for combating methicillin- and vancomycin-resistant Staphylococcus aureus” (Eur J Med Chem, 2017)
≈ marks a conversion by molar mass, not a printed value. Calls of active or inactive are those of the source. The rule behind the calls is not given here.

Key:
Staphylococcus aureus [1] = assay: Antibacterial activity against methicillin-resistant Staphylococcus aureus USA400 NRS123 clinical isolate after 20 hrs by broth microdilution method; type: functional; details: USA400 NRS123, 20 h
Method in brief: (§1)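 CLSI broth microdilution in cation-adjusted Mueller Hinton broth; compounds serially diluted, triplicate samples; 37 °C, 20 h. MIC read visually as lowest concentration with no visible growth; mean of triplicate determinations reported.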

Staphylococcus aureus [2] = assay: Bactericidal activity against vancomycin-resistant Staphylococcus aureus VRSA10 after 18 hrs by broth microdilution method; type: functional; details: VRSA10, 18 h
Method in brief: (§2)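 From MIC wells without visible growth, 5 uL spotted onto Tryptic soy agar, incubated 37 °C for at least 18 h; MBC taken as lowest concentration giving 99.9% growth inhibition.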

Staphylococcus aureus [3] = assay: Antibacterial activity against methicillin-resistant Staphylococcus aureus USA100 NRS382 clinical isolate preincubated followed by bacterial subculturing for 2 weeks; type: functional
Staphylococcus aureus [4] = assay: Bactericidal activity against methicillin-resistant Staphylococcus aureus USA200 NRS383 clinical isolate after 18 hrs by broth microdilution method; type: functional; details: USA200 NRS383, 18 h; method in brief: as §2
Staphylococcus aureus [5] = assay: Bactericidal activity against methicillin-resistant Staphylococcus aureus USA100 NRS382 clinical isolate after 18 hrs by broth microdilution method; type: functional; details: USA100 NRS382, 18 h; method in brief: as §2
Staphylococcus aureus [6] = assay: Antibacterial activity against methicillin-resistant Staphylococcus aureus USA100 NRS382 clinical isolate after 20 hrs by broth microdilution method; type: functional; details: USA100 NRS382, 20 h; method in brief: as §1
Staphylococcus aureus [7] = assay: Bactericidal activity against methicillin-resistant Staphylococcus aureus USA300 NRS384 clinical isolate after 18 hrs by broth microdilution method; type: functional; details: USA300 NRS384, 18 h; method in brief: as §2
Staphylococcus aureus [8] = assay: Antibacterial activity against vancomycin-resistant Staphylococcus aureus VRSA4 after 20 hrs by broth microdilution method; type: functional; details: VRSA4, 20 h; method in brief: as §1
Staphylococcus aureus [9] = assay: Bactericidal activity against vancomycin-resistant Staphylococcus aureus VRSA4 after 18 hrs by broth microdilution method; type: functional; details: VRSA4, 18 h; method in brief: as §2
Staphylococcus aureus [10] = assay: Antibacterial activity against methicillin-resistant Staphylococcus aureus USA300 NRS384 clinical isolate preincubated followed by bacterial subculturing for 2 weeks; type: functional
Staphylococcus aureus [11] = assay: Bactericidal activity against methicillin-resistant Staphylococcus aureus USA400 NRS123 clinical isolate after 18 hrs by broth microdilution method; type: functional; details: USA400 NRS123, 18 h; method in brief: as §2
Staphylococcus aureus [12] = assay: Antibacterial activity against methicillin-resistant Staphylococcus aureus USA400 NRS123 clinical isolate preincubated followed by bacterial subculturing for 2 weeks; type: functional
Staphylococcus aureus [13] = assay: Antibacterial activity against methicillin-resistant Staphylococcus aureus USA300 NRS384 clinical isolate after 20 hrs by broth microdilution method; type: functional; details: USA300 NRS384, 20 h; method in brief: as §1
Staphylococcus aureus [14] = assay: Antibacterial activity against vancomycin-resistant Staphylococcus aureus VRSA10 after 20 hrs by broth microdilution method; type: functional; details: VRSA10, 20 h; method in brief: as §1
Staphylococcus aureus [15] = assay: Antibacterial activity against Staphylococcus aureus RN4220 NRS107 clinical isolate after 20 hrs by broth microdilution method; type: functional; details: RN4220 NRS107, 20 h; method in brief: as §1
Staphylococcus aureus [16] = assay: Antibacterial activity against methicillin-resistant Staphylococcus aureus USA200 NRS383 clinical isolate preincubated followed by bacterial subculturing for 2 weeks; type: functional
Staphylococcus aureus [17] = assay: Antibacterial activity against methicillin-resistant Staphylococcus aureus USA200 NRS383 clinical isolate after 20 hrs by broth microdilution method; type: functional; details: USA200 NRS383, 20 h; method in brief: as §1
Staphylococcus aureus [18] = assay: Bactericidal activity against Staphylococcus aureus RN4220 NRS107 clinical isolate after 18 hrs by broth microdilution method; type: functional; details: RN4220 NRS107, 18 h; method in brief: as §2
[19] = Half life in human liver microsomes in presence of NADPH by LC-MS/MS method; type: ADME, microsome
[20] = Intrinsic clearance in human liver microsomes in presence of NADPH by LC-MS/MS method; type: ADME, microsome; details: read-out: CLH

C/C(=N\NC(=N)N)c1ccc(NC(=O)c2cccc(Oc3ccccc3)c2)cc1
MIC (Staphylococcus aureus [1]): 16 µg/mL (≈ 41.3 µM)

C/C(=N\NC(=N)N)c1ccc(NC(=O)Nc2ccc(OCC(C)C)cc2)cc1
MBC (Staphylococcus aureus [2]): 8 µg/mL (≈ 20.9 µM) | Activity (Staphylococcus aureus [3]): Active | MBC (Staphylococcus aureus [4]): 4 µg/mL (≈ 10.5 µM) | MBC (Staphylococcus aureus [5]): 8 µg/mL (≈ 20.9 µM) | MIC (Staphylococcus aureus [6]): 8 µg/mL (≈ 20.9 µM) | MBC (Staphylococcus aureus [7]): 8 µg/mL (≈ 20.9 µM) | MIC (Staphylococcus aureus [8]): 4 µg/mL (≈ 10.5 µM) | MIC (Staphylococcus aureus [1]): 8 µg/mL (≈ 20.9 µM) | MBC (Staphylococcus aureus [9]): 8 µg/mL (≈ 20.9 µM) | Activity (Staphylococcus aureus [10]): Active | MBC (Staphylococcus aureus [11]): 16 µg/mL (≈ 41.8 µM) | Activity (Staphylococcus aureus [12]): Active | MIC (Staphylococcus aureus [13]): 4 µg/mL (≈ 10.5 µM) | MIC (Staphylococcus aureus [14]): 4 µg/mL (≈ 10.5 µM) | MIC (Staphylococcus aureus [15]): 4 µg/mL (≈ 10.5 µM) | Activity (Staphylococcus aureus [16]): Active | MIC (Staphylococcus aureus [17]): 4 µg/mL (≈ 10.5 µM) | MBC (Staphylococcus aureus [18]): 4 µg/mL (≈ 10.5 µM)

C/C(=N\NC(=N)N)c1ccc(NC(=O)Cc2ccc(F)cc2)cc1
MIC (Staphylococcus aureus [1]): 16 µg/mL (≈ 48.9 µM)

CCCCOc1ccc(NC(=O)Nc2ccc(/C(C)=N/NC(=N)N)cc2)cc1
MBC (Staphylococcus aureus [2]): 32 µg/mL (≈ 83.7 µM) | Activity (Staphylococcus aureus [3]): Active | MBC (Staphylococcus aureus [4]): 32 µg/mL (≈ 83.7 µM) | MBC (Staphylococcus aureus [5]): 16 µg/mL (≈ 41.8 µM) | MIC (Staphylococcus aureus [6]): 16 µg/mL (≈ 41.8 µM) | MBC (Staphylococcus aureus [7]): 16 µg/mL (≈ 41.8 µM) | MIC (Staphylococcus aureus [8]): 16 µg/mL (≈ 41.8 µM) | MIC (Staphylococcus aureus [1]): 8 µg/mL (≈ 20.9 µM) | MBC (Staphylococcus aureus [9]): 16 µg/mL (≈ 41.8 µM) | half-life [19]: 65.5 min | Activity (Staphylococcus aureus [10]): Active | MBC (Staphylococcus aureus [11]): 32 µg/mL (≈ 83.7 µM) | Activity (Staphylococcus aureus [12]): Active | MIC (Staphylococcus aureus [13]): 16 µg/mL (≈ 41.8 µM) | MIC (Staphylococcus aureus [14]): 16 µg/mL (≈ 41.8 µM) | MIC (Staphylococcus aureus [15]): 16 µg/mL (≈ 41.8 µM) | Activity (Staphylococcus aureus [16]): Active | microsomal CLint [20]: 51 µL/min/mg | MIC (Staphylococcus aureus [17]): 16 µg/mL (≈ 41.8 µM) | MBC (Staphylococcus aureus [18]): > 64 µg/mL

CCCCc1ccc(NC(=O)Nc2ccc(/C(C)=N/NC(=N)N)cc2)cc1
MIC (Staphylococcus aureus [1]): 8 µg/mL (≈ 21.8 µM) | half-life [19]: 13 min | microsomal CLint [20]: 190 µL/min/mg

CCC(CC)COc1ccc(NC(=O)Nc2ccc(/C(C)=N/NC(=N)N)cc2)cc1
Activity (Staphylococcus aureus [3]): Active | MIC (Staphylococcus aureus [6]): 128 µg/mL (≈ 312 µM) | Activity (Staphylococcus aureus [10]): Active | Activity (Staphylococcus aureus [12]): Active | Activity (Staphylococcus aureus [16]): Active

CC(=O)NC[C@H]1CN(c2ccc(N3CCOCC3)c(F)c2)C(=O)O1 [LINEZOLID]
MBC (Staphylococcus aureus [2]): 16 µg/mL (≈ 47.4 µM) | MBC (Staphylococcus aureus [4]): 32 µg/mL (≈ 94.9 µM) | MBC (Staphylococcus aureus [5]): 16 µg/mL (≈ 47.4 µM) | MBC (Staphylococcus aureus [7]): 16 µg/mL (≈ 47.4 µM) | MBC (Staphylococcus aureus [9]): 8 µg/mL (≈ 23.7 µM) | MBC (Staphylococcus aureus [11]): 32 µg/mL (≈ 94.9 µM) | MBC (Staphylococcus aureus [18]): 32 µg/mL (≈ 94.9 µM)

C/C(=N\NC(=N)N)c1ccc(NC(=O)c2cc(-c3ccccc3)n(C)n2)cc1
MIC (Staphylococcus aureus [1]): > 32 µg/mL

C/C(=N\NC(=N)N)c1ccc(NC(=O)Nc2nc3ccccc3s2)cc1
MIC (Staphylococcus aureus [1]): 10 µg/mL (≈ 27.2 µM)

COc1ccc(C(=O)Nc2ccc(/C(C)=N/NC(=N)N)cc2)cc1OC
MIC (Staphylococcus aureus [1]): 16 µg/mL (≈ 45 µM)

C/C(=N\NC(=N)N)c1ccc(NC(=O)Nc2ccc(OCC3CCC3)cc2)cc1
MBC (Staphylococcus aureus [2]): 32 µg/mL (≈ 81.1 µM) | Activity (Staphylococcus aureus [3]): Active | MBC (Staphylococcus aureus [4]): 32 µg/mL (≈ 81.1 µM) | MBC (Staphylococcus aureus [5]): 16 µg/mL (≈ 40.6 µM) | MIC (Staphylococcus aureus [6]): 16 µg/mL (≈ 40.6 µM) | MBC (Staphylococcus aureus [7]): 16 µg/mL (≈ 40.6 µM) | MIC (Staphylococcus aureus [8]): 16 µg/mL (≈ 40.6 µM) | MIC (Staphylococcus aureus [1]): 16 µg/mL (≈ 40.6 µM) | MBC (Staphylococcus aureus [9]): 16 µg/mL (≈ 40.6 µM) | Activity (Staphylococcus aureus [10]): Active | MBC (Staphylococcus aureus [11]): 32 µg/mL (≈ 81.1 µM) | Activity (Staphylococcus aureus [12]): Active | MIC (Staphylococcus aureus [13]): 16 µg/mL (≈ 40.6 µM) | MIC (Staphylococcus aureus [14]): 16 µg/mL (≈ 40.6 µM) | MIC (Staphylococcus aureus [15]): 16 µg/mL (≈ 40.6 µM) | Activity (Staphylococcus aureus [16]): Active | MIC (Staphylococcus aureus [17]): 16 µg/mL (≈ 40.6 µM) | MBC (Staphylococcus aureus [18]): 16 µg/mL (≈ 40.6 µM)

C/C(=N\NC(=N)N)c1ccc(NC(=O)c2cc(C)oc2C)cc1
MIC (Staphylococcus aureus [1]): 24 µg/mL (≈ 76.6 µM)

C/C(=N\NC(=N)N)c1ccc(NC(=O)Nc2ccc(OCc3ccccc3)cc2)cc1
MBC (Staphylococcus aureus [2]): > 64 µg/mL | Activity (Staphylococcus aureus [3]): Active | MBC (Staphylococcus aureus [4]): 16 µg/mL (≈ 38.4 µM) | MBC (Staphylococcus aureus [5]): > 128 µg/mL | MIC (Staphylococcus aureus [6]): 4 µg/mL (≈ 9.6 µM) | MBC (Staphylococcus aureus [7]): 8 µg/mL (≈ 19.2 µM) | MIC (Staphylococcus aureus [8]): 8 µg/mL (≈ 19.2 µM) | MIC (Staphylococcus aureus [1]): 8 µg/mL (≈ 19.2 µM) | MBC (Staphylococcus aureus [9]): 8 µg/mL (≈ 19.2 µM) | Activity (Staphylococcus aureus [10]): Active | MBC (Staphylococcus aureus [11]): > 64 µg/mL | Activity (Staphylococcus aureus [12]): Active | MIC (Staphylococcus aureus [13]): 8 µg/mL (≈ 19.2 µM) | MIC (Staphylococcus aureus [14]): 8 µg/mL (≈ 19.2 µM) | MIC (Staphylococcus aureus [15]): 8 µg/mL (≈ 19.2 µM) | Activity (Staphylococcus aureus [16]): Active | MIC (Staphylococcus aureus [17]): 8 µg/mL (≈ 19.2 µM) | MBC (Staphylococcus aureus [18]): 8 µg/mL (≈ 19.2 µM)
